From ChEMBL document CHEMBL1143827, “In vitro activity of 2,4-diamino-6-[2-(phosphonomethoxy)ethoxy]-pyrimidine against multidrug-resistant hepatitis B virus mutants” (Antimicrob Agents Chemother, 2007)

Legend:
Hepatitis B virus [1] = assay: Inhibition of wild type HBV replication in Huh7 cells; assay type: functional, organism-based; conditions: Huh-7
Summary of the method: (§1)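 Huh7 hepatoma cells were transiently transfected with plasmids carrying 1.1 genome units of wild-type HBV under a chicken beta-actin promoter, then treated with drug across a range starting at 0 μM (up to 100 μM for some drugs). Intracellular HBV DNA was purified and analysed by Southern blot to derive EC50. Values are means of at least three independent experiments, each run in triplicate.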

[2] = Effect on cell viability in human Huh7 cells; assay type: cell-based, Huh-7
Summary of the method: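 Huh7 cells were exposed to drug, and viability was read as neutral red dye uptake. CC50 is the concentration that cut uptake by 50%, given as mean ± SD of three independent experiments run in quadruplicate.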

Hepatitis B virus [3] = assay: Antiviral activity against wild type HBV assessed as inhibition of replication; assay type: functional, organism-based; summary of the method: as §1
Hepatitis B virus [4] = assay: Antiviral activity against adenofir-resistant HBV with reverse transcriptase N236T mutant assessed as inhibition of replication; assay type: functional, organism-based
Summary of the method: (§2)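 Huh7 cells transiently transfected with plasmids carrying 1.1 genome units of mutant or wild-type HBV under the chicken beta-actin promoter. Drug range was 0 to 100 μM for PMEO-DAPym, lamivudine, adefovir and tenofovir. Intracellular HBV DNA was purified and analysed by Southern blot to give EC50. Values are means of at least three independent experiments, each run in triplicate.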

Hepatitis B virus [5] = assay: Fold resistance, ratio of lamivudine-resistant HBV with reverse transcriptase V173L/L180/M204V mutant to wild-type HBV genotype H; assay type: functional
Summary of the method: (§3)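 Each mutant and its corresponding wild-type strain were transfected into Huh7 cells and treated in parallel with the same drug concentration range, with HBV DNA read by Southern blot. Fold resistance = mutant EC50 / corresponding wild-type EC50. Uses means of at least three independent experiments, each in triplicate.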

Hepatitis B virus [6] = assay: Fold resistance, ratio of Lamivudine -adenofir-resistant HBV with reverse transcriptase V173L/L180M/A181V mutant to wildtype HBV genotype E; assay type: functional; summary of the method: as §3
Hepatitis B virus [7] = assay: Fold resistance, ratio of Lamivudine -adenofir-resistant with HBV reverse transcriptase V173L/L180M/A181V/M204V mutant to wildtype HBV genotype E; assay type: functional; summary of the method: as §3
Hepatitis B virus [8] = assay: Fold resistance, ratio of lamivudine -adenofir-resistant with HBV reverse transcriptase V173L/L180M/A181V/M204V/N236T mutant to wild-type HBV genotype E; assay type: functional; summary of the method: as §3
Hepatitis B virus [9] = assay: Fold resistance, ratio of Lamivudine -adenofir-resistant with HBV reverse transcriptase V173L/L180M/A181V/N236T mutant to wildtype HBV genotype E; assay type: functional; summary of the method: as §3
Hepatitis B virus [10] = assay: Fold resistance, ratio of entecavir-resistant HBV with reverse transcriptase L180M/S202G/M204V mutant to wild-type HBV genotype H; assay type: functional; summary of the method: as §3
Hepatitis B virus [11] = assay: Antiviral activity against lamivudine-resistant HBV with reverse transcriptase L180M/M204V mutant assessed as inhibition of replication; assay type: functional, organism-based; summary of the method: as §2
Hepatitis B virus [12] = assay: Antiviral activity against lamivudine-adefovir-resistant HBV with reverse transcriptase L180M/M204V/N236T mutant assessed as inhibition of replication; assay type: functional, organism-based; summary of the method: as §2
Hepatitis B virus [13] = assay: Fold resistance, ratio of EC50 for adenofir-resistant HBV with reverse transcriptase N236T mutant to EC50 for wild-type HBV; assay type: functional; summary of the method: as §3
Hepatitis B virus [14] = assay: Fold resistance, ratio of EC50 for lamivudine-resistant HBV with reverse transcriptase L180M/M204V mutant to EC50 for wild-type HBV; assay type: functional; summary of the method: as §3
Hepatitis B virus [15] = assay: Fold resistance, ratio of EC50 for lamivudine-adefovir-resistant HBV with reverse transcriptase L180M/M204V/N236T mutant to EC50 for wild-type HBV; assay type: functional; summary of the method: as §3
Hepatitis B virus [16] = assay: Antiviral activity against wild type HBV genotype H assessed as inhibition of replication; assay type: functional, organism-based; summary of the method: as §1
Hepatitis B virus [17] = assay: Antiviral activity against wild type HBV genotype E assessed as inhibition of replication; assay type: functional, organism-based; summary of the method: as §1
Hepatitis B virus [18] = assay: Antiviral activity against lamivudine-resistant HBV with reverse transcriptase L180M/M204V mutant; assay type: functional, organism-based; summary of the method: as §2
Hepatitis B virus [19] = assay: Antiviral activity against lamivudine-resistant HBV with reverse transcriptase L180M/A181V mutant; assay type: functional, organism-based; summary of the method: as §2
Hepatitis B virus [20] = assay: Antiviral activity against lamivudine-resistant HBV with reverse transcriptase V173L/L180/M204V mutant; assay type: functional, organism-based; summary of the method: as §2
Hepatitis B virus [21] = assay: Antiviral activity against lamivudine-adenofir-resistant HBV with reverse transcriptase V173L/L180M/A181V mutant; assay type: functional, organism-based; summary of the method: as §2
Hepatitis B virus [22] = assay: Antiviral activity against Lamivudine -adenofir-resistant HBV with reverse transcriptase V173L/L180M/A181V/M204V mutant; assay type: functional, organism-based; summary of the method: as §2
Hepatitis B virus [23] = assay: Antiviral activity against Lamivudine -adenofir-resistant HBV with reverse transcriptase V173L/L180M/A181V/M204V/N236T mutant; assay type: functional, organism-based; summary of the method: as §2
Hepatitis B virus [24] = assay: Antiviral activity against lamivudine-adenofir-resistant HBV with reverse transcriptase V173L/L180M/A181V/N236T mutant; assay type: functional, organism-based; summary of the method: as §2
Hepatitis B virus [25] = assay: Antiviral activity against entecavir-resistant HBV with reverse transcriptase L180M/S202G/M204V mutant; assay type: functional, organism-based; summary of the method: as §2
Hepatitis B virus [26] = assay: Fold resistance, ratio of lamivudine-resistant HBV with reverse transcriptase L180M/M204V mutant to wild-type HBV genotype E; assay type: functional; summary of the method: as §3
Hepatitis B virus [27] = assay: Fold resistance, ratio of lamivudine-resistant HBV with reverse transcriptase L180M/A181V mutant to wild-type HBV genotype E; assay type: functional; summary of the method: as §3

SMILES	EC50 (Hepatitis B virus [1]) [µM]	CC50 [2] [µM]	EC50 (Hepatitis B virus [3]) [µM]	EC50 (Hepatitis B virus [4]) [µM]	Ratio EC50 (Hepatitis B virus [5])	Ratio EC50 (Hepatitis B virus [6])	Ratio EC50 (Hepatitis B virus [7])	Ratio EC50 (Hepatitis B virus [8])	Ratio EC50 (Hepatitis B virus [9])	Ratio EC50 (Hepatitis B virus [10])	EC50 (Hepatitis B virus [11]) [µM]	EC50 (Hepatitis B virus [12]) [µM]	Ratio EC50 (Hepatitis B virus [13])	Ratio EC50 (Hepatitis B virus [14])	Ratio EC50 (Hepatitis B virus [15])	EC50 (Hepatitis B virus [16]) [µM]	EC50 (Hepatitis B virus [17]) [µM]	EC50 (Hepatitis B virus [18]) [µM]	EC50 (Hepatitis B virus [19]) [µM]	EC50 (Hepatitis B virus [20]) [µM]	other results
Nc1cc(OCCOCP(=O)(O)O)nc(N)n1	4.9	> 1000	4	4.5	0.9	4.3	3.2	2.1	5.1	1	4.7	5.7	1.1	1.2	1.4	4.4	5.6	5.3	27	4.1	EC50 (Hepatitis B virus [21]): 24 µM; EC50 (Hepatitis B virus [22]): 18 µM; EC50 (Hepatitis B virus [23]): 12 µM; EC50 (Hepatitis B virus [24]): 29 µM; EC50 (Hepatitis B virus [25]): 4.5 µM; Ratio EC50 (Hepatitis B virus [26]): 0.9; Ratio EC50 (Hepatitis B virus [27]): 4.8
C=C1[C@H](CO)[C@@H](O)C[C@@H]1n1cnc2c(=O)[nH]c(N)nc21.O [ENTECAVIR]	0.3	125	0.8	0.7	43	50	>=800	461	9	210	5	5	0.88	6.25	6.25	0.09	0.06	10.5	1.5	3.7	EC50 (Hepatitis B virus [21]): 2.75 µM; EC50 (Hepatitis B virus [22]): ≥ 50 µM; EC50 (Hepatitis B virus [23]): 25.4 µM; EC50 (Hepatitis B virus [24]): 0.5 µM; EC50 (Hepatitis B virus [25]): 18 µM; Ratio EC50 (Hepatitis B virus [26]): 175; Ratio EC50 (Hepatitis B virus [27]): 28
CC(C)(C)C(=O)OCOP(=O)(COCCn1cnc2c(N)ncnc21)OCOC(=O)C(C)(C)C [ADEFOVIR DIPIVOXIL]	13	365	15.8	50.3	0.7	4.8	4	7.7	>10	1.1	15.5	100	3.2	0.98	6.3	13.6	10	15	27	9.8	EC50 (Hepatitis B virus [21]): 48 µM; EC50 (Hepatitis B virus [22]): 40 µM; EC50 (Hepatitis B virus [23]): 77 µM; EC50 (Hepatitis B virus [24]): > 100 µM; EC50 (Hepatitis B virus [25]): 15 µM; Ratio EC50 (Hepatitis B virus [26]): 1.5; Ratio EC50 (Hepatitis B virus [27]): 2.7
C[C@H](Cn1cnc2c(N)ncnc21)OCP(=O)(O)O [TENOFOVIR ANHYDROUS]	16	> 1000	10.3	46	1.2	1.6	1.8	1.8	1.1	2	35.2	45.5	4.5	3.4	4.4	13.6	25	27	36	16	EC50 (Hepatitis B virus [21]): 42 µM; EC50 (Hepatitis B virus [22]): 45 µM; EC50 (Hepatitis B virus [23]): 46 µM; EC50 (Hepatitis B virus [24]): 28 µM; EC50 (Hepatitis B virus [25]): 27 µM; Ratio EC50 (Hepatitis B virus [26]): 1.1; Ratio EC50 (Hepatitis B virus [27]): 1.4
Nc1ccn([C@@H]2CS[C@H](CO)O2)c(=O)n1 [LAMIVUDINE]	1	> 1000	2.48	2.65	>156	1000	>1000	>1000	>1000	>156	> 100	> 100	1.06	>40	>40	0.64	0.1	> 100	80	> 100	EC50 (Hepatitis B virus [21]): 100 µM; EC50 (Hepatitis B virus [22]): > 100 µM; EC50 (Hepatitis B virus [23]): > 100 µM; EC50 (Hepatitis B virus [24]): > 100 µM; EC50 (Hepatitis B virus [25]): > 100 µM; Ratio EC50 (Hepatitis B virus [26]): >1000; Ratio EC50 (Hepatitis B virus [27]): 800
